A selection: hits, their analogues and other compounds. The true share with any hit is near 2.6%.
NSD2 HMT inh – inhibitors of human histone methyltransferase NSD2 | O96028 | NSD2 peptide methylation, AlphaScreen, 120 min | inhibition, % at 12.5 µM | 310,000 compounds, 0.54% hits; in the data active = inhibition above about 50%
UCH37 DUB inh – inhibitors of human deubiquitinating enzyme UCH37 | Q9Y5K5 | purified proteasome/UCH37, Ub-AMC cleavage fluorescence | inhibition, % (concentration not given with the values) | 330,000 compounds, 0.33% hits;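 active = mean inhibition over replicate wells above about 20%, limit read from the data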;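 also: 0% = compound-free wells with enzyme and 100% = wells lacking proteasome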
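Material: Human UCH37 enzyme supplied as purified proteasome complex | Schedule: 30 min preincubation with enzyme, 25 min cleavage at room temperature | Detection: AMC fluorescence 355/460 nm | Measure: % inhibition of Ub-AMC cleavage fluorescence | Controls: Wells without proteasome as full block, compound-free enzyme plus substrate as uninhibited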
FGF22 binding – shifts melting point of recombinant human FGF22; recombinant FGF22 thermal shift, SYPRO orange fluorescence; percent of sucrose octasulfate shift, DMSO zero; activity (Tm shift, normalised), % at 9.99 µM; AID 651658; 340,000 compounds, 1.5% hits;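 active = mean Tm shift, scaled 0 neutral to 100 positive control, at about 1.3% or above, every replicate too, limit read from the data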
SIRT5 inh – blocks human SIRT5 desuccinylation of peptide; 330,000 compounds, 1.1% hits; Q9NXA8; inhibition, % at 15 µM; Purified SirT5, succinyl-peptide AMC, trypsin-coupled fluorescence; AID 652115; in the data active = inhibition above about 15%
CASP6 VEID inh – caspase-6 (human) enzyme inhibition; purified caspase-6, Z-VEID-R110 cleavage fluorescence; P55212; inhibition, % at 12.5 µM; AID 686996; 350,000 compounds, 0.53% hits;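 active = mean inhibition across replicates at least about 35%, with every replicate also reaching that limit, limit read from the data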;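 also: 0% = median of neutral control wells and 100% = no fluorescence left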
Numbers without * were called inactive; nt = not tested or not shown; ! = a repeat was not active.

SMILES | NSD2 HMT inh | UCH37 DUB inh | FGF22 binding | SIRT5 inh | CASP6 VEID inh
C[C@@H]1CN([C@H](C)CO)C(=O)Cc2cc(NC(=O)Cc3cn(C)c4ccccc34)ccc2O[C@@H]1CN(C)C | nt | nt | 0 | 26* | -1
CC1CCN(CC(=O)Nc2ccc(S(=O)(=O)N3CCCC(C)C3)cc2)CC1 (configuration not stated) | 15 | 4 | 0 | 0 | -1
COC(=O)CN1C(=O)COc2ccc(S(=O)(=O)N3CCCCC3)cc21 | -3 | nt | 0 | nt | 52*
CNCCC(Oc1ccccc1OC)c1ccccc1 (configuration not stated) | nt | 4 | 0 | 22* | nt
O=c1[nH]c(/C=C\c2ccc(O)cc2)nc(O)c1[N+](=O)[O-] | nt | 18 | 0 | -3 | 19
COCC(=O)N1CC(=O)N2[C@H](CO)[C@H](c3ccc(C#CC(C)C)cc3)[C@H]2C1 | nt | nt | nt | -4 | 0
CCOc1ccc(S(=O)(=O)Nc2ccc(C(=O)N/N=C/c3c(C)nn(-c4ccccc4)c3N3CCCC3)cc2)cc1 | 0 | nt | 0 | 4 | 62*
CCOc1ccc(NC(=O)c2ccc3c(SCC(=O)O)c4c(nc3c2)CCCC4)cc1 | 9 | 4 | 0 | -1 | 3
CC1S/C(=N/N=Cc2ccco2)NC1=O (configuration not stated) | nt | 13 | nt | nt | nt
Cn1c(=O)c(C(=O)CCl)c(N)n(Cc2ccccc2)c1=O | nt | -1 | 0 | 4 | -2
Cc1cccc2cc(-c3nc4c(C)cccn4c3NCc3ccco3)c(=O)[nH]c12 | 0 | 25* | nt | nt | nt
C[C@@H]1CN([C@@H](C)CO)C(=O)CCCn2cc(nn2)CO[C@@H]1CN(C)S(=O)(=O)c1cccc(C#N)c1 | nt | nt | 0 | -6 | 4
CC1CN(Cc2c(O)ccc3c2oc(=O)c2ccccc23)CC(C)O1 (configuration not stated) | 98* | -12 | 0 | 3 | 12
Cc1noc(C)c1S(=O)(=O)Nc1ccc2c(c1)C(=O)N([C@@H](C)CO)C[C@H](C)[C@H](CN(C)Cc1ccncc1)O2 | nt | nt | 0 | 3 | 0
CC(C)NC(=O)N(C)C[C@H]1Oc2ncc(C#CCc3ccccc3)cc2C(=O)N([C@@H](C)CO)C[C@@H]1C | nt | nt | 0 | 16* | 1
Cc1cccc(NC(=O)/C(C#N)=C\c2ccc(C(=O)O)cc2)c1 | 2 | 2 | 0 | 0 | -3
C[C@@H]1CCCCO[C@H](CN(C)C(=O)Nc2ccc(C(F)(F)F)cc2)[C@H](C)CN([C@H](C)CO)C(=O)c2cc(NC(=O)Nc3ccc(F)cc3)ccc2O1 | nt | nt | 0 | 9 | 0
CC(=O)c1cccc(N(C(=O)c2ccco2)C(C(=O)NC2CCCC2)c2ccc(N3CCOCC3)cc2)c1 (configuration not stated) | 0 | 0 | 43* | -1 | 2
CCCCC[C@H](O)/C=C/C1C(=O)C=C[C@H]1C/C=C\CCCC(=O)OC (some centres not stated) | nt | 6 | 0 | 5 | 53*
CC(C)NC(=O)Nc1ccc2c(c1)C(=O)N([C@@H](C)CO)C[C@H](C)[C@H](CN(C)C(=O)NC(C)C)OCCCC[C@@H](C)O2 | nt | nt | 1 | 24* | -3
C[C@H](NC(=O)C1CCN(S(=O)(=O)c2ccccc2)CC1)C(=O)NC1CC1 | nt | nt | 43* | nt | 1
N#Cc1ccc(-c2ccc(C3[C@H]4CNC[C@@H]3N4C(=O)Nc3ccc(F)cc3)cc2)cc1 (some centres not stated) | nt | nt | nt | 8 | -2
C[C@@H]1CN([C@H](C)CO)S(=O)(=O)c2ccc(-c3cccc(F)c3)cc2O[C@H]1CN(C)S(=O)(=O)c1ccccc1 | nt | nt | 0 | 17* | -1
COc1ccccc1NS(=O)(=O)c1cccc(C(=O)NN=Cc2c(C)nn(-c3ccccc3)c2N2CCCC2)c1 | nt | -28 | nt | nt | nt
C[C@H](CO)N1C[C@H](C)[C@H](CN(C)Cc2ccncc2)Oc2ccc(NC(=O)CCN3CCOCC3)cc2C1=O | nt | nt | 0 | 25* | 0
SMILES | NSD2 HMT inh | UCH37 DUB inh | FGF22 binding | SIRT5 inh | CASP6 VEID inh
Cc1nn(-c2ccccc2)c(Cl)c1C=NNC(=O)c1ccccc1NS(=O)(=O)c1cccs1 | nt | -32 | nt | nt | nt
O=C(COc1ccc(Cl)cc1)Nc1ccc(Cl)cn1 | -3 | 1 | nt | nt | nt
CC1=NN(c2ccc(C(=O)O)cc2)C(=O)CC1 | -1 | 3 | 0 | 3 | -6
[C-]#[N+][C@H](O[C@@H]1O[C@H](CO)[C@@H](O)[C@H](O)[C@H]1O)c1ccccc1 | nt | 5 | 0 | 1 | 0
O=C(Nc1ccc2c(c1)OCO2)N1C[C@@H]2N[C@H](C1)C2c1ccc(C=Cc2ccccc2)cc1 (some centres not stated) | nt | nt | nt | 17*! | 2
COc1cc(C(=O)C(=O)c2ccc(O)c(OC)c2)ccc1O | 1 | 21* | 0 | 3 | 1
CNC(=O)C[C@@H]1CC[C@@H]2[C@H](COc3ccc(NC(=O)c4cc(F)cc(F)c4)cc3C(=O)N2C)O1 | nt | nt | 0 | 16* | 1
COc1cccc(CNC(=O)C[C@@H]2CC[C@@H](NS(=O)(=O)c3ccccc3OC)[C@H](CO)O2)c1 | nt | nt | 0 | -1 | -1
CCc1ccccc1NCC(=O)Nc1ccccc1C(=O)OC | -1 | 4 | 44* | -1 | 5
